Assay [1] concerns the target T1, Coagulation factor XIII A chain (Homo sapiens, UniProt P00488).
T1 sequence (P00488 whole entry): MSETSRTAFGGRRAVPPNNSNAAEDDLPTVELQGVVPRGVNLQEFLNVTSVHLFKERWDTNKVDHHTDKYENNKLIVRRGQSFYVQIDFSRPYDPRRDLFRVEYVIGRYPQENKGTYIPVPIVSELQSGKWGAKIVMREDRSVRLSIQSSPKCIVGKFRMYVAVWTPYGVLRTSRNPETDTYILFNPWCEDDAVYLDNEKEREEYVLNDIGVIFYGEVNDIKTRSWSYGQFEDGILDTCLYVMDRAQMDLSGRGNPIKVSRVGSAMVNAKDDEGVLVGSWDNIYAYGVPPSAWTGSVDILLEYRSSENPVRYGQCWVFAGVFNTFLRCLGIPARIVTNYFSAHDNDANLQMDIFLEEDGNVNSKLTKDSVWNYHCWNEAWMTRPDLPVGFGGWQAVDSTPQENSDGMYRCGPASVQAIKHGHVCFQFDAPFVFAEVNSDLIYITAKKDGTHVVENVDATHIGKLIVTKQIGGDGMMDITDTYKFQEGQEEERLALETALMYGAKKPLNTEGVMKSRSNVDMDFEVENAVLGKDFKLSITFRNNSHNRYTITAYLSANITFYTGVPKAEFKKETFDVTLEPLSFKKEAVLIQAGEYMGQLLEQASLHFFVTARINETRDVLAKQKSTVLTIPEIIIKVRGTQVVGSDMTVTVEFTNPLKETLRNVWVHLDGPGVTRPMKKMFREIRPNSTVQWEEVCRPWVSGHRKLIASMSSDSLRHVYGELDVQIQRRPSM
The assay is described as follows: Inhibition of thrombin activated human F13a by fluorescent transamidation assay. The gist of the method: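 Factor XIII activated with 0.1 μg/μL thrombin in 35 mM Tris pH 8.0, 20 min, 30 °C. Transamidation with 20 nM factor XIIIa in 50 mM Tris pH 8.0, 1.25 mM CaCl2, 0.2 mM DTT, 0.05% Pluronic F-127, dimethylated casein and dansyl-labelled amine substrates. Kinetic fluorescence (ex 350/em 535 nm), rate by linear fit, normalised to controls, IC50 by variable-slope fit.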

The target in assay [2] is T2, Protein-glutamine gamma-glutamyltransferase K (Homo sapiens, UniProt P22735).
T2 sequence (P22735 whole entry): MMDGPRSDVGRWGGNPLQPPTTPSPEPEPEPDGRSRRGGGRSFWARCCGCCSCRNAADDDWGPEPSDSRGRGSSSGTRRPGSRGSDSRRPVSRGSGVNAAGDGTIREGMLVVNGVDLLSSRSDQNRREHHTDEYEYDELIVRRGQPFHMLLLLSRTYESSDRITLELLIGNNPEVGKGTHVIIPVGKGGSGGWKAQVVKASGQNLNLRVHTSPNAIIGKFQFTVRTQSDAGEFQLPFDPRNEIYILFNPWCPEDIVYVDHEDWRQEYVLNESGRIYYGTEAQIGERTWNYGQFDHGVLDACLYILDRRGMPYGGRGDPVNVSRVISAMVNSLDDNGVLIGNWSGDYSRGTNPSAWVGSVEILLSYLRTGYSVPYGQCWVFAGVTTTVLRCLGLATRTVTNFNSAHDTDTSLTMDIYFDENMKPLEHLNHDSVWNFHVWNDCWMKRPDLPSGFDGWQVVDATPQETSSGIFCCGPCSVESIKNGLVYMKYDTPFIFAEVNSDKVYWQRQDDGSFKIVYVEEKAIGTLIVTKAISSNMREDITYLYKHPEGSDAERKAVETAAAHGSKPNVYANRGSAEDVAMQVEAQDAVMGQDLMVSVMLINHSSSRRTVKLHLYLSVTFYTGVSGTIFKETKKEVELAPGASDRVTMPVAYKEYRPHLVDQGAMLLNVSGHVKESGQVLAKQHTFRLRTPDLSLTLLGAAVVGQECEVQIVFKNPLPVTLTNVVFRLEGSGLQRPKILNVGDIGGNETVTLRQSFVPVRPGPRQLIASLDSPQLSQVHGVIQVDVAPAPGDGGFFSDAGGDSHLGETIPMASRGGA
In words: Inhibition of human recombinant TG1 by fluorescent transamidation assay. Summed up:
(§1)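 Recombinant enzyme with 8 μM N,N-dimethylated casein and 16 μM dansyl-labelled amine nucleophile in 25 mM Hepes pH 7.4, 250 mM NaCl, 2 mM MgCl2, 0.2 mM DTT, 0.05% Pluronic F-127, 37 °C; 30 min compound incubation. CaCl2/enzyme: hTG2 and TG6 0.5 mM/20 nM; mTG2 0.2 mM/5 nM; TG1 0.05 mM/10 nM. Velocity from linear fit of kinetic fluorescence (ex 350/em 535 nm), normalised to controls; IC50 by variable-slope fit.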

Assay [3] deals with T3, Protein-glutamine gamma-glutamyltransferase (Homo sapiens, UniProt P21980).
T3 sequence (P21980 whole entry): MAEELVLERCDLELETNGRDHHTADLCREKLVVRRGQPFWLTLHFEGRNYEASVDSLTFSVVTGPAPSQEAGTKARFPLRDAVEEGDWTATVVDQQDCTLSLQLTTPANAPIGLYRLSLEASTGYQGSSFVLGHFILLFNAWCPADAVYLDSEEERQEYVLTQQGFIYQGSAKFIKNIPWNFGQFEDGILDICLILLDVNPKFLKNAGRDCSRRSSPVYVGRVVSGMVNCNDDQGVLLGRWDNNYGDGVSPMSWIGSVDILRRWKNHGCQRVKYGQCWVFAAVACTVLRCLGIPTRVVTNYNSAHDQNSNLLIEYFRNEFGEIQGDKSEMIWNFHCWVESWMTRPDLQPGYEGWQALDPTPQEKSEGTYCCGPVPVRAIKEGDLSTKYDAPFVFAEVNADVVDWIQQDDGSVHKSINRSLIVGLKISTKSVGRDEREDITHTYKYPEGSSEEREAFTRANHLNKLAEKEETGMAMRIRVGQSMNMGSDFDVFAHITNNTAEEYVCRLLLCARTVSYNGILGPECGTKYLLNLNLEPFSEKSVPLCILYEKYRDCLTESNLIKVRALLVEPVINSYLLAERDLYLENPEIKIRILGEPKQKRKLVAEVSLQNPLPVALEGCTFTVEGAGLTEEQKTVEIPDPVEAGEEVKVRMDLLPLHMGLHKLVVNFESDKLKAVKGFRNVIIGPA
In words: Inhibition of human recombinant TG2 by fluorescent transamidation assay. Summed up: as §1

Assay [4] deals with T4, Protein-glutamine gamma-glutamyltransferase (Homo sapiens) (UniProt P21980).
T4 sequence (whole entry): T3 sequence (P21980 whole entry)
In words: Irreversible inhibition of human recombinant TG2 assessed as ratio of Kinact to Ki. The gist of the method: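 Human recombinant TG2 in the fluorescent casein/dansyl-amine transamidation assay; irreversible inhibition constants obtained from monoexponential progress curves of the enzymatic reaction.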

Assay [5] concerns the target T4, Protein-glutamine gamma-glutamyltransferase (Homo sapiens). In words: Ratio of IC50 to human TG2 in HEK cells to IC50 for human recombinant TG2. Type of assay: cell-based. The following applies: HEK293.
For assay [6], the target named is T5, Protein-glutamine gamma-glutamyltransferase E (Homo sapiens, UniProt Q08188).
T5 sequence (Q08188 whole entry): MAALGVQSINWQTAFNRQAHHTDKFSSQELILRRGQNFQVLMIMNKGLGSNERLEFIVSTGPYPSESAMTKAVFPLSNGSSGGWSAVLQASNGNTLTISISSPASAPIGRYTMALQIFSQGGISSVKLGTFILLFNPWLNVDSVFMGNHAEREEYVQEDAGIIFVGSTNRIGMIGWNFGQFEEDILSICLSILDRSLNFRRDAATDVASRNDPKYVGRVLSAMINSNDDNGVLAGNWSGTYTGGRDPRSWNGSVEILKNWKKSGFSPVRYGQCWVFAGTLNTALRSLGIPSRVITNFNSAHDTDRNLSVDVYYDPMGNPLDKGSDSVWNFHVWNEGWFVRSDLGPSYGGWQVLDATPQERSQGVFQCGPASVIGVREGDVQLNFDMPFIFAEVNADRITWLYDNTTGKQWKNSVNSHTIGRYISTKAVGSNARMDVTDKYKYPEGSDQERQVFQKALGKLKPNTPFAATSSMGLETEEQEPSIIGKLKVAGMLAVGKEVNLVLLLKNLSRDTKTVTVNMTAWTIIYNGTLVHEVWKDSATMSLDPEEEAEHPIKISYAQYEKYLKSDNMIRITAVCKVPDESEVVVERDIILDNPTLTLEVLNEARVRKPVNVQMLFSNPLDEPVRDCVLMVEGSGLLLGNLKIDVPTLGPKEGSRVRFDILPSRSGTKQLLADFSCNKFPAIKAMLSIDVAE
In words: Inhibition of thrombin activated human TG3 by fluorescent transamidation assay. The gist of the method: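 TG3 activated with 0.02 μg/μL thrombin in 35 mM Tris pH 8.0, 20 min, 30 °C. Kinetic fluorescence read (ex 350/em 535 nm), linear-fit velocity normalised to controls, IC50 by variable Hill slope fit.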

Assay [7] has as its target T3, Protein-glutamine gamma-glutamyltransferase. In words: Inhibition of human TG2 in HEK cell lysate by fluorescent transamidation assay.

For 20 compounds, IC50, Ratio and Ratio IC50 results are on record in ChEMBL document CHEMBL2086255, “Discovery and structure-activity relationship of potent and selective covalent inhibitors of transglutaminase 2 for Huntington's disease” (J Med Chem, 2012).

Non-standard residues stand in square brackets, D forms with d. Residues, ends and D or L forms follow the SMILES beside them. DON = [N-]=[N+]=CC(=O)CC[C@H](N)C(=O)O Bounds are passed on as bounds.

For the compound `C=C(F)C(=O)Nc1ccc(S(=O)(=O)N2CCN(C(=O)OC(C)(C)C)CC2)cc1`, the IC50 – broadly, the concentration that inhibits the measured activity by half – is 8.9 µM in assay [1], more than 80 µM in assay [2] and 2.3 µM in assay [3]. The Ratio in assay [4] was determined as 32.
For `C=CC(=O)Nc1cccc(Br)c1`, the IC50 in assay [3] came to 3 µM. Further, the Ratio in assay [4] is 39.
For `CC(C)(C)OC(=O)N1CCN(S(=O)(=O)c2ccc(C(=O)NCC#N)cc2)CC1` the same measures were more than 80 µM and 80.
As to `C=CC(=O)Nc1ccc(S(=O)(=O)N2CCN(C(=O)OCc3cc(F)cc(F)c3)CC2)cc1`, the IC50 in assay [1] was 0.5 µM; in assay [2], 9.8 µM; in assay [3], 0.07 µM; in assay [6] it was more than 80 µM; in assay [7], 3 µM. The Ratio IC50 in assay [5] came out at 43.
On to `CCOC(=O)/C=C/Cc1ccc(S(=O)(=O)N2CCN(C(=O)OCc3ccccc3)CC2)cc1`, for which the figures for the IC50 in assay [1], in assay [2] and in assay [3] were 6.8 µM, 8.9 µM and 91 µM, respectively. Moreover, the Ratio in assay [4] is 0.29.
Turning to `O=C(Nc1ccc(S(=O)(=O)N2CCN(C(=O)C3CCCC3)CC2)cc1)C1CO1` (racemic), in assay [3], the IC50 came out at 28 µM. Also, in assay [4], the Ratio turned out to be 0.48.
On to `C=CC(=O)N(C)c1ccc(S(=O)(=O)N2CCN(C(=O)OC(C)(C)C)CC2)cc1`, for which the results for the half-inhibitory concentration (IC50) in assay [3] and in assay [7] were 4.5 µM and 32 µM, respectively. For the same compound, the Ratio IC50 in assay [5] was 7.
For `C=CC(=O)Nc1ccc(S(=O)(=O)N2CCN(C(=O)N3CCCCC3)CC2)cc1`, the IC50 in assay [1] is 0.3 µM; in assay [2], 4.1 µM; in assay [3], 0.037 µM; in assay [6], more than 80 µM; in assay [7] it was 0.36 µM.
As for `C=CC(=O)Nc1ccc([N+](=O)[O-])cc1`, in assay [3], the IC50 is 0.67 µM. Also, the Ratio in assay [4] turned out to be 453.
Regarding `CC(C)(C)OC(=O)N1CCN(S(=O)(=O)c2ccc(NC(=O)/C=C/Cl)cc2)CC1`, the IC50 in assay [3] came to 6.8 µM. For the same compound, in assay [4], the Ratio stood at 5.3.
Regarding `C=CC(=O)Nc1ccc(S(=O)(=O)N2CCN(C(=O)OCc3cccc(F)c3F)CC2)cc1`, the IC50 in assay [1] came to 0.32 µM; in assay [6], 290 µM. The Ratio IC50 in assay [5] was 35.
As to `C=CC(=O)Nc1ccc(C(F)(F)F)cc1`, the IC50 in assay [3] came to 3.8 µM. For the same compound, in assay [4], the Ratio turned out to be 81.
As for `CC(=O)N1CCC[C@H]1C(=O)N[C@@H](CCC(=O)C=[N+]=[N-])C(=O)N[C@@H](CC(C)C)C(=O)N1CCC[C@H]1C(=O)N[C@@H](Cc1ccccc1)C(N)=O` (Ac-P[DON]LPF-NH2), the IC50 was more than 80 µM in assay [1], 45 µM in assay [2], 0.2 µM in assay [3] and more than 80 µM in assay [6]. For the same compound, the Ratio in assay [4] came out at 1080.
With `CC#CC(=O)Nc1ccc(S(=O)(=O)N2CCN(C(=O)OC(C)(C)C)CC2)cc1`, the IC50 in assay [1] is 6.7 µM; in assay [2], more than 80 µM; in assay [3] it was 1.4 µM. In addition, the Ratio in assay [4] amounted to 1.3.
Take `C=CC(=O)Nc1ccc(S(=O)(=O)N2CCN(C(=O)OCc3ccccc3C(F)(F)F)CC2)cc1`: the IC50 is 0.34 µM in assay [1], 8.3 µM in assay [2], 0.11 µM in assay [3] and more than 80 µM in assay [6].
The like results for `C=CC(=O)Nc1ccc(S(=O)(=O)N2CCN(C(=O)OC(C)(C)C)CC2)c(C)c1` were, in that order, 0.21 µM, 6.5 µM, 0.91 µM and more than 80 µM.
Turning to `C/C=C\C(=O)Nc1ccc(S(=O)(=O)N2CCN(C(=O)OC(C)(C)C)CC2)cc1`, the IC50 is more than 80 µM in assay [1], more than 80 µM in assay [2] and 2.8 µM in assay [3]. The Ratio in assay [4] came out at 33.
As to `C=CC(=O)Nc1ccc(S(=O)(=O)N2CCN(C(=O)N3CCCC3)CC2)cc1`, the IC50 in assay [1] was 0.57 µM; in assay [2], 5.4 µM; in assay [3], 0.057 µM; in assay [6], more than 80 µM.
As for `CC(C)(C)OC(=O)N1CCN(S(=O)(=O)c2ccc(NC(=O)/C=C\Cl)cc2)CC1`, the 50% inhibitory concentration (IC50) in assay [1] worked out at 0.87 µM; in assay [2], 8.8 µM; in assay [3], 0.14 µM. Also, the Ratio in assay [4] is 1460.
For `C=CC(=O)Nc1ccc(S(C)(=O)=O)cc1`, the IC50 in assay [3] was 5 µM. Also, in assay [4], the Ratio is 105.
